The values below come from ChEMBL document CHEMBL1141397, “Pharmacophore-based design of sphingosine 1-phosphate-3 receptor antagonists that include a 3,4-dialkoxybenzophenone scaffold” (J Med Chem, 2007).

Common to all, as to assay type: functional, cell-based
In assay [1] the target is T1, Sphingosine 1-phosphate receptor 3 (Homo sapiens, UniProt Q99500). Put plainly: Antagonist activity against human S1P3 receptor assessed as inhibition of S1P-induced intracellular calcium mobilization in CHO-K1 cells. The method, boiled down: (§1)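 CHO-K1 cells stably transfected with the S1P1, S1P2 or S1P3 receptor, grown in Ham's F12K with G418 (200 µg/mL). Cells plated at 20 000/well in Ham's medium with 1% FBS for 24 h at 37 °C, washed, then held in Ham's medium for a further 24 h. Cells are washed with HBSS containing sulfinpyrazone (0.25 mmol/L) and loaded with Fura-2.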
T1 sequence (Q99500 whole entry): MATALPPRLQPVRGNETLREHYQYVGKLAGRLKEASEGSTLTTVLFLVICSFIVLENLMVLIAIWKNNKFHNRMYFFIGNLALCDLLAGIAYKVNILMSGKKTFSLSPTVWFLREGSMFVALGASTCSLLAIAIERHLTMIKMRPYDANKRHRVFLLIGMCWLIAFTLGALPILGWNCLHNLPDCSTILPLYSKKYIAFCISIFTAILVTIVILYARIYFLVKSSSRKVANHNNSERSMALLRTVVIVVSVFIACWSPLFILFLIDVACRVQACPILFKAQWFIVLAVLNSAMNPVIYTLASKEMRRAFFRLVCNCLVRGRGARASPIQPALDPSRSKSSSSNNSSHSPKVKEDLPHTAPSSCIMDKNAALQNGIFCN
For orientation: A change in cytosolic calcium serves as a functional read-out for many receptors and channels.

Assay [2] deals with T2, Sphingosine 1-phosphate receptor 1 (Homo sapiens, UniProt P21453). Put plainly: Activity at human S1P1 receptor assessed as inhibition of S1P-induced intracellular calcium mobilization in CHO-K1 cells at 10 uM. The method, boiled down:
as §1

For assay [3], the target named is T1, Sphingosine 1-phosphate receptor 3. Put plainly: Antagonist activity against human S1P3 receptor assessed as inhibition of S1P-induced intracellular calcium mobilization in CHO-K1 cells at 10 uM. In a few lines: as §1
For assay [4], the target named is Sphingosine 1-phosphate receptor 2 (Homo sapiens) (UniProt O95136). Put plainly: Antagonist activity against human S1P2 receptor assessed as inhibition of S1P-induced intracellular calcium mobilization in CHO-K1 cells at 10 uM. In a few lines: as §1
Sequence of Sphingosine 1-phosphate receptor 2 (Homo sapiens) (O95136 whole entry): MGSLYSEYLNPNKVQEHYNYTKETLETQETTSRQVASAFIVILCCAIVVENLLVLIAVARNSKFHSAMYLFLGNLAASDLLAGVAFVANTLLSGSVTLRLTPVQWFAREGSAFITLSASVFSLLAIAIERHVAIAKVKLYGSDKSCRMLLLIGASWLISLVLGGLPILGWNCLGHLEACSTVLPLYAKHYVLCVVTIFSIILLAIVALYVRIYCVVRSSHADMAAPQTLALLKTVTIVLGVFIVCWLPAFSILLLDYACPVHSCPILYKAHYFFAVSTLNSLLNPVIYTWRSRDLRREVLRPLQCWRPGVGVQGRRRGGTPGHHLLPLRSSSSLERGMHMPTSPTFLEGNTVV
Assay [5] deals with T2, Sphingosine 1-phosphate receptor 1. The assay can be described thus: Antagonist activity against human S1P1 receptor assessed as inhibition of S1P-induced intracellular calcium mobilization in CHO-K1 cells. In a few lines: as §1

Bounds are passed on as bounds.

The term IC50 denotes the concentration needed to halve the response being measured. Usually inhibition stands for the relative decrease from the control value, in per cent.

T2 sequence (P21453 whole entry): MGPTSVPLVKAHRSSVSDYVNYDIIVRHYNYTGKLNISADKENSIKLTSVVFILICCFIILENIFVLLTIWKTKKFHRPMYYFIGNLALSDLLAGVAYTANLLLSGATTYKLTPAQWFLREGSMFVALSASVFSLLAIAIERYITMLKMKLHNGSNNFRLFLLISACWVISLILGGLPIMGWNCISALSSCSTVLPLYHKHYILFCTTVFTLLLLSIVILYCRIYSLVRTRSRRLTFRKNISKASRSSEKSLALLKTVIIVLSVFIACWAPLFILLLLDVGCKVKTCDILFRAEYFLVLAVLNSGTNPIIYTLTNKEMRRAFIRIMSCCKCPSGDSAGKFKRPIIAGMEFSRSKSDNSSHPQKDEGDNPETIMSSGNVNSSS

For the compound `CCCCCCCc1cccc(C2N[C@H](C(=O)O)CS2)c1` (some centres not stated), in assay [1], the IC50 is 9.7 µM.

For `CCCCCCCc1ccc(C2N[C@H](C(=O)O)CS2)cc1` (some centres not stated), the IC50 in assay [1] came to 13 µM.

Take `CCCCCCCCCCCC1N[C@H](C(=O)O)CS1` (some centres not stated): in assay [1], the IC50 is 11.6 µM.

As for `CCCCCCCCCCCCCCCCOc1ccc(/C(=N/NS(=O)(=O)c2cccc(C(=O)O)c2)c2ccccc2)cc1OC`, the results for the inhibition in assay [2] and in assay [4] were 34.8% and -0.1%, respectively. Further, the HI in assay [3] worked out at 34.4%.

Take `CCCCCCCCCCCCCCCCOc1ccc(/C(=N\NS(=O)(=O)c2cccc(C(=O)O)c2)c2ccccc2)cc1OC`: the figures for the inhibition in assay [2], in assay [3] and in assay [4] were 1%, 8.3% and -8.7%, respectively.

Take `CCCCCCCCCc1cccc(C2N[C@H](C(=O)O)CS2)c1` (some centres not stated): the half-inhibitory concentration (IC50) in assay [1] is > 20 µM.

On to `CCCCCCCCCCCCCCCCOc1ccc(/C(=N/NS(=O)(=O)c2cc(C(=O)O)cc(C(=O)O)c2)c2ccccc2)cc1`, for which the inhibition in assay [2] was 17.2%; in assay [4], 20.5%. The IC50 in assay [1] turned out to be 9.74 µM.

In the case of `CCCCCCCCCCCCCCCCCC(=O)Nc1ccc(C(=O)CC(=O)Cc2cc(C(=O)O)ccc2Oc2cc(C(=O)O)cc(C(=O)O)c2)cc1`, the half-inhibitory concentration (IC50) in assay [1] stood at 3.59 µM.

For the compound `CCCCCCCCOc1ccc(/C(=N/NS(=O)(=O)c2cc(C(=O)O)cc(C(=O)O)c2)c2ccccc2)cc1OC`, the inhibition in assay [2] was 12.7%; in assay [4], -4.6%. Further, the concentration for half-maximal inhibition (IC50) in assay [1] was 11.4 µM.

As for `CCCCCCCCCCCCCCCCOc1ccc(/C(=N\NS(=O)(=O)c2cc(C(=O)O)cc(C(=O)O)c2)c2ccccc2)cc1OC`, the figures for the IC50 in assay [5] and in assay [1] were 4.28 µM and 3.57 µM, respectively. Moreover, in assay [4], the inhibition is 9.5%.

As for `CCCCCCCCCCCCCCCCOc1ccc(S(=O)(=O)O)cc1C(=O)O`, the IC50 in assay [1] came out at 8.75 µM.

Take `COc1ccc(C2N[C@H](C(=O)O)CS2)cc1COc1c(C)cc(Cl)cc1C(C)C` (some centres not stated): the IC50 in assay [1] was > 20 µM.

Take `CCCCCCCCCCCCCCCCOc1ccc(/C(=N/NS(=O)(=O)c2cc(C(=O)O)cc(C(=O)O)c2)c2ccccc2)cc1OC`: the IC50 in assay [5] is 6.64 µM; in assay [1], 2.96 µM. The inhibition in assay [4] stood at 40.9%.

On to `CCCCOc1ccc(/C(=N/NS(=O)(=O)c2cc(C(=O)O)cc(C(=O)O)c2)c2ccccc2)cc1OC`, for which the figures for the inhibition in assay [2], in assay [3] and in assay [4] were 24.2%, 6.7% and 6.2%, respectively.

For the compound `CCCCCCCCCCC1N[C@H](C(=O)O)CS1` (some centres not stated), the half-maximal inhibitory concentration (IC50) in assay [1] amounted to 15.7 µM.

Turning to `CCCCCCCCCCCCCCCCOc1ccc(/C(=N/NS(=O)(=O)c2cc(C(=O)O)cc(C(=O)O)c2)N2CCCCC2)cc1OC`, the values for the IC50 in assay [5] and in assay [1] were 6.18 µM and 3.44 µM, respectively. Further, the inhibition in assay [4] turned out to be 35.9%.

For `CCCCCCCCCCCCCC1N[C@H](C(=O)O)CS1` (some centres not stated), the inhibition in assay [3] was < 10%.

For `CCCCCCCCOc1ccc(/C(=N\NS(=O)(=O)c2cc(C(=O)O)cc(C(=O)O)c2)c2ccccc2)cc1OC`, the inhibition in assay [2] came out at 32.9%; in assay [4], 14%. Besides, the concentration for half-maximal inhibition (IC50) in assay [1] worked out at 13.2 µM.

Turning to `CCCCCCCCCCCCCCCCCNc1ccc(C(=O)CC(=O)Cc2cc(C(=O)O)ccc2Oc2cc(C(=O)O)cc(C(=O)O)c2)cc1`, the half-maximal inhibitory concentration (IC50) in assay [1] is 4.6 µM.
